Experimental data gathered from unrelated publications.
Lines come from different studies, so protocols differ.
TRPC3: Short transient receptor potential channel 3 (TRPC3, Homo sapiens, UniProt Q13507)

CCNC(=O)c1cnn(-c2ccc(-n3ccc(Cl)c(Cl)c3=O)cc2)c1C(F)(F)F  inhibition (TRPC3; ion current, inhibitor, patch clamp; HEK293; 10 µM): 95.7%
CNc1ncc2c(/C=C/C(=O)N3CCC(OC)CC3)nn(Cc3cccc(C(F)(F)F)c3)c2n1  remaining activity (Tyrosine-protein kinase Fgr (FGR, Homo sapiens, UniProt P09769); enzyme activity, inhibitor, radiometric; 1 µM): 90%
C=CC(=O)N1CCC(COCC(=O)N2CCN(c3nc(-c4cnc(N)nc4C(F)F)nc(N4CCOC[C@@H]4C)n3)CC2)CC1  remaining binding (Serine/threonine-protein kinase WNK4 (WNK4, Homo sapiens, UniProt Q96J92); binding, competition with immobilised ligand; 1 µM): 46%
C=CC(=O)N1C[C@@H](n2nc(C#Cc3c(F)cc4c(ncn4C4CC4)c3F)c(C(N)=O)c2NC)C[C@@H]1COC  inhibition (Serine/threonine-protein kinase 10 (STK10, Homo sapiens, UniProt O94804); enzyme activity, inhibitor, mobility shift; 1 µM): 64.6%
COc1cc(-c2cncc3c2CN(C)Cc2cc(N4CCNCC4)ccc2-3)cc(OC)c1OC  remaining activity (Interferon-induced, double-stranded RNA-activated protein kinase (EIF2AK2, Homo sapiens, UniProt P19525); enzyme activity, inhibitor; 1 µM): 102%
Cc1cc([C@@H](C)Nc2ccccc2C(=O)O)c2nc(N3CCC(F)(F)CC3)c(C#N)c(=O)n2c1  remaining binding (MAP kinase-interacting serine/threonine-protein kinase 2 (MKNK2, Homo sapiens, UniProt Q9HBH9); binding, competition with immobilised ligand; 10 µM): 100%
CCNC(=O)c1cn(-c2ccc(-n3ccc(Cl)c(Cl)c3=O)cc2)nc1C(F)(F)F  inhibition (TRPC3; ion current, inhibitor, patch clamp; HEK293; 10 µM): > 90%
C=CC(=O)Nc1ccccc1C(=O)Nc1ccc(C#Cc2ccc(OC)cc2)nn1  inhibition (Fibroblast growth factor receptor 1 (FGFR1, Homo sapiens, UniProt P11362); enzyme activity, inhibitor, radiometric; 1 µM): 3%
CCOC(=O)c1cnn(-c2ccc(NC(=O)C(Cl)=C(Cl)Cl)cc2)c1C(F)(F)F  inhibition (TRPC3; ion current, inhibitor, patch clamp; HEK293; 10 µM): 88.6%
COc1ccc(CNC(=O)c2cc3c(cc2[N+](=O)[O-])OCO3)cc1  inhibition (Myeloperoxidase (MPO, Homo sapiens, UniProt P05164); enzyme activity, inhibitor; 5 µM): > 50%
